Experimental data as given in ChEMBL document CHEMBL4513216, “Probing the Open Global Health Chemical Diversity Library for Multistage-Active Starting Points for Next-Generation Antimalarials” (ACS Infect Dis, 2020).

Assay: Toxicity liver stage against HepG2, at 10uM
Assay type: cell-based
Set-up: test concentration 10 uM, cell line HepG2-A16-CD81EGFP
Conditions: human, HepG2-A16-CD81EGFP cells; read-out: INHIBITION
Outline: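 Uninfected HepG2-A16-CD81EGFP cells, 3 × 10^3 per well, 1536-well, plated on prespotted compound at 10 μM final, parasite-free screening media added to match infected plates; puromycin 10 μM positive, DMSO 0.5% negative; run in parallel with 48 h PbLuc assay at 37 °C, 5% CO2; viability by CellTiter-Glo luminescence, normalized to controls.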

SMILES | cytotoxicity at 10 µM [%]
Cc1cc(C(=O)NCc2cccn2C)nn1C | 1.21
C/C(NC(=O)c1ccccn1)=C1\C(=O)C[C@@H]2[C@H]1C2(C)C | 7.66
COc1ccc(CNc2c(C)cnc3c2c(=O)n(C)c(=O)n3C)cc1 | 2.9
CCOCc1cncc2c1CCN(C(=O)c1cccc(C#N)c1)C2 | 3.55
COCCN1C(=O)CO[C@@H]2CN(S(=O)(=O)c3ccccc3)C[C@H]21 | 0.975
O=c1[nH]c2c(-c3ccccn3)nsc2c(=O)n1C1CCCCC1 | -11.5
Cc1nn(S(=O)(=O)c2ccc(Cl)cc2)c(C)c1C | 15.1
COCCN(Cc1ccoc1)C(=O)c1c(F)cccc1Cl | -0.11
Cc1oc(-c2nc(C#N)c(N(C)C)o2)cc1S(=O)(=O)N1CCCC1 | -8.87
Cc1noc([C@@H]2CC[C@@H]3[C@@H](CCN3S(=O)(=O)C3CC3)O2)n1 | -11.6
CCO[C@@H]1CC[C@H]2[C@H]1OCCN2C(=O)C1CCOCC1 | -19.8
Cc1ccnc(NC(=O)CCc2cnn(C)c2C)c1 | 0.107
CCS(=O)(=O)Nc1cnn(Cc2cccc(F)c2)c1 | -1
CCn1c(SCC(=O)O)nnc1C(C)NC(=O)c1ccc(Cl)cc1 (stereo unspecified) | 3.52
CCOC(=O)C1CCN(c2cc(C(=O)N3CCCCC3)nc(C)n2)CC1 | -4.17
COc1ccccc1Cc1cc(O)nc(NC(C)CN(C)C)n1 (stereo unspecified) | 2.32
Cc1ccccc1OCCCNC(=O)C1(C)CC(=O)N2C=CC=CC2=N1 (stereo unspecified) | -4.96
O=C(O)[C@H]1CN(Cc2ccccc2)C[C@@H]1C(=O)c1ccccc1 | 5.76
Cc1nn(C)cc1C(=O)N1CCC(C(=O)c2nc3ccccc3s2)CC1 | 8.12
O=C(COc1ccccc1Br)N1CCOc2ccncc21 | 5.13
O=c1[nH]c(=O)n(CC(O)c2ccc(F)cc2F)cc1Cl (stereo unspecified) | 2.64
Cc1cc(NC(=O)N2CCC[C@@H]2CO)nn1-c1cccc(Cl)c1 | -1.08
CC(=O)NC1CCCN(C(=O)CCc2cccnc2)C1 (stereo unspecified) | 19.8

SMILES | cytotoxicity at 10 µM [%]
N#Cc1cc(S(N)(=O)=O)ccc1N1CCc2c(Cl)cccc2C1 | 14.7
O=c1cc(CN(Cc2ccco2)C2CC2)nc2ccc(Br)cn12 | 9.48
O=C(CNC(=O)C1CC1)Nc1c(F)cccc1Oc1ccccc1 | 0.99
Cc1ccccc1OCCCC(=O)NCc1ccnc(O)c1 | 5.65
OCCN(Cc1cccnc1)c1cnc2ccccc2n1 | 1.06
COc1ccnc(N2CCCN(Cc3ncc(C(C)C)o3)CC2)n1 | 1.74
O=S(=O)(CC1CCCCO1)Nc1cnn(CC(F)F)c1 (stereo unspecified) | -3.09
CN(CCCNC(=O)Nc1ccc(C#N)cc1)CC(F)(F)F | -3
Cc1cc(I)cnc1NC(=O)C(C)(C)C | 4.44
CCOCCOC(C)C(=O)Nc1ccc2ccn(CCN(C)C)c2c1 (stereo unspecified) | 10.1
CC(C)(C)Oc1ccc(C(=O)N2CCOCC2c2ncon2)cc1 (stereo unspecified) | -0.968
CCOC(C)c1nc(CN2CCN(Cc3cccnc3)CC2)cs1 (stereo unspecified) | 3.59
O=C(CN1CCCCC1Cn1cccn1)NC1CCOCC1 (stereo unspecified) | 4.08
Cc1cc(CN(C)C(=O)C2CCCN(C(N)=O)C2)no1 (stereo unspecified) | 11.6
Cc1noc(C)c1CNC(=O)N1CCC(NS(C)(=O)=O)CC1 | -9.41
COc1ccc(F)cc1C[S+]([O-])CC(=O)NCc1ccccc1C (stereo unspecified) | -0.907
CN1CCC(NC(=O)CC2CN(Cc3ccccc3)CCO2)CC1 (stereo unspecified) | -22.2
Cc1cccc(-c2nc(CN3CCn4c(nnc4C4CC4)C3)no2)c1 | 3.33
N#Cc1nccnc1NC1CCN(c2c(F)cccc2F)C1 (stereo unspecified) | 5.2
COc1cc2c(cc1OC)S(=O)(=O)N(Cc1ccccc1)C2=O | 8.2
CCc1noc(CC)c1CNC(=O)Nc1cccc(C(=O)N(C)C)c1 | 16.4
COc1cc(F)c(C(C)NC(=O)c2cccnc2C)cc1OC (stereo unspecified) | 38
O=C(c1ccc(N2CCCC2)nn1)N1CCCc2cc(F)c(F)cc21 | -16.3

SMILES | cytotoxicity at 10 µM [%]
CSCCN(C)Cc1ccc(F)cc1C#N | 4.81
CCN(CC)S(=O)(=O)N(Cc1cccc(C)c1)Cc1ccccn1 | -4.88
O=C(Cc1ccon1)NC1CCCN(c2ccccc2F)C1=O (stereo unspecified) | -2.03
N#Cc1cccnc1N1CCCN(CC(=O)N2CCNC(=O)C2)CC1 | 4.07
COc1ccnc(N2CCN(Cc3nc(-c4ccoc4)no3)CC2)c1 | -10.9
CC(C)COCC(NC(=O)Cc1ccn[nH]1)c1ccco1 (stereo unspecified) | -1.53
COc1cccc(S(=O)(=O)Cc2cc(C)on2)c1 | 4.03
CN(CCC#N)C(=O)Cc1csc(-c2ncccn2)n1 | -0.343
Cc1nc(C2CCCN2C(=O)CCCOc2ccccc2C)no1 (stereo unspecified) | -2.21
CC(C)c1nc(CN(C)C2CCN(CC(F)(F)F)C2)no1 (stereo unspecified) | -15.8
O=C(c1cnccn1)N1CCc2onc(Cn3cccn3)c2C1 | -0.25
O=C(NCCO)c1ccn(-c2ccc3ccccn23)n1 | -8.21
COc1cccc(N2CCN(C(=O)C(C)Oc3ccccc3)CC2=O)c1 (stereo unspecified) | -4.73
CC(C)CC(C)NCc1cccnc1N1CCN(c2ccccn2)CC1 (stereo unspecified) | 0.997
CCc1nnc(CN(CC)C(=O)C2CC(=O)N(C3CC3)C2)o1 (stereo unspecified) | -0.143
Cc1cc(C(=O)N2CCCC(c3ccc(C(=O)O)cc3)C2)c(C)o1 (stereo unspecified) | 11.8
CCCn1nccc1S(=O)(=O)N1CCC2(CCCN(C(C)C)C2=O)C1 (stereo unspecified) | 5.96
Cc1cc(C)nc(N2CCCC(Cn3cc(CN(C)C)nn3)C2)n1 (stereo unspecified) | -5.43
CCC(OC)C(=O)N1CCC2(CC1)c1nc[nH]c1CCN2S(C)(=O)=O (stereo unspecified) | -6.6
COCCS(=O)(=O)c1ncc(CN(C)C)n1Cc1ccccc1 | 3.19
Cc1csc(CN2CC[C@@](O)(C3CCOCC3)[C@H](C)C2)n1 | 4.48
O=C(c1cnn[nH]1)N(Cc1ccncc1)CC1CCCO1 (stereo unspecified) | 2.86
CCC(C)N(Cc1sccc1C)C(=O)c1cnc[nH]1 (stereo unspecified) | 5.55

SMILES | cytotoxicity at 10 µM [%]
Cc1ccc(F)cc1CC(=O)N1CC[C@@]2(O)CCNC[C@H]2C1 | 2.38
O=C(O)CSc1nnc(-c2ccn[nH]2)n1-c1cccc(C(F)(F)F)c1 | 0.34
c1ccc(COCCN2CCc3[nH]cnc3C2c2ccoc2)cc1 (stereo unspecified) | 6.62
CCn1cc(C2=CCN(CCCOc3ccccc3)CC2)cn1 | -9.98
CCC(CO)N(Cc1ccco1)C(=O)c1cccnc1NC (stereo unspecified) | 1.64
Cc1[nH]ccc1C(=O)N[C@H]1CN(CCO)C[C@@H]1C1CC1 | 3.07
CN(CC1CCOCC1)C(C(=O)O)c1cccc(F)c1F (stereo unspecified) | 6.89
Cc1cc(CN2CCC(c3nccn3C(C)C)CC2)ccc1F | 5.22
O=C(Cc1n[nH]c(-c2cncc(Br)c2)n1)NCc1cccnc1 | 2.74
CCNc1cc(N2CCN(C(=O)c3ccc(OC)cc3)CC2)nc(C)n1 | -3.45
C=C(C)COc1cccc(C(=O)NCCCc2nnn[nH]2)c1 | -0.531
O=C(O)CSc1nnc(-c2cn[nH]c2)n1-c1ccccc1Cl | -3.54
Cc1nc2ncnn2c2ccn(-c3cccnc3O)c(=O)c12 | 15.9
Cn1cccc1C(=O)N1CCC2(CCCN(CC3CC3)C2=O)C1 (stereo unspecified) | -0.445
CCOC(=O)N1CCC(NC(=O)c2cccc(C3CCCNC3)c2)CC1 (stereo unspecified) | 1.34
COc1ccccc1OC1CN(C(=O)Cc2c(C)nc(C)[nH]c2=O)C1 | -2.9
CC(C)OCCCNC(=O)CS(=O)(=O)Cc1ccc(Cl)cc1 | -2.87
Cc1csc(CNC(=O)NC(C)c2ccc3c(c2)CCC(=O)N3)n1 (stereo unspecified) | 4.17
O=C(c1cccn1Cc1cccs1)N1CCSCC1 | 4.14
O=C(NCCOc1ccccc1)Nc1cc(C(F)(F)F)c[nH]c1=O | -11.9
O=C(NCCNc1ncccn1)C1CCN(C(=O)NC2CC2)CC1 | -14.5
Cc1cnn(C2CCCN(C(=O)CCCn3ccnc3C)C2)c1 (stereo unspecified) | -18.3
O=C(c1ccon1)N1CCCC(n2cncn2)C1 (stereo unspecified) | -8.51

SMILES | cytotoxicity at 10 µM [%]
N#Cc1ccc(OCC(O)CN2CCc3cncnc3C2)cc1 (stereo unspecified) | -8.61
N#CCc1cccc(C(=O)N2CCN(CC(O)c3ccccc3)CC2)c1 (stereo unspecified) | -10.7
c1csc(-c2noc(CN3CCCCC3Cn3cccn3)n2)c1 (stereo unspecified) | -15.4
CC(NC(=O)Nc1ccc(N2CCCC2)nc1)c1nncn1C (stereo unspecified) | -12.6
Cc1n[nH]c(C)c1NC(=O)CN1CCCC1c1c(C)nn(C)c1C (stereo unspecified) | -19.2
c1ccc(-n2ccc(CN3CCCC3Cn3cncn3)n2)cc1 (stereo unspecified) | 0.665
Cc1ccc(CNC(=O)N2CCCC(NS(C)(=O)=O)C2)cc1 (stereo unspecified) | 2.73
Cc1n[nH]c(=O)c2c(NC(=O)CN3CCOCC3)oc(C)c12 | -7.95
CC(C)n1c(C(=O)N2CCCC2)nc2c1CCN(C)C2 | 15.3
CCn1cc2c(n1)CN(Cc1ccoc1)CC2COCC1CC1 (stereo unspecified) | -23.3
O=C(NCc1cncc2c1CCN(Cc1cccs1)C2)C1CC1 | 2.13
Cc1nnc([C@]23COC[C@H]2CN(Cc2nccs2)C3)o1 | 0.872
O=C1CC(c2cccnc2)C2(CCN(S(=O)(=O)C3CC3)CC2)N1 (stereo unspecified) | -2.29
O=C(c1cnccn1)N1CCCC2(CCN(c3ncccn3)C2)C1 (stereo unspecified) | 5.61
O=C(CC1CC1)NCc1cn2c(n1)CN(CC1CC1)CC2 | 4.17
CC(C)NC(=O)c1ccc2c(c1)C1(CCN(C)CC1)C(=O)N2 | -0.201
Cc1nc(CN2CCO[C@@H]3CN(C(=O)CC4CC4)C[C@@H]3C2)cs1 | 5.04
CSc1ccccc1C(=O)N1C[C@@H]2CC[C@H]1CN(C(=O)C1CCC1)C2 | -6.75
OC12CCC(CC1)N(Cc1ccc(F)cc1)C2CN1CCOCC1 (stereo unspecified) | 5.29
